In assay [1] the target is T1, Tyrosine-protein phosphatase non-receptor type 1 (Homo sapiens) (UniProt P18031).
T1 sequence (whole entry): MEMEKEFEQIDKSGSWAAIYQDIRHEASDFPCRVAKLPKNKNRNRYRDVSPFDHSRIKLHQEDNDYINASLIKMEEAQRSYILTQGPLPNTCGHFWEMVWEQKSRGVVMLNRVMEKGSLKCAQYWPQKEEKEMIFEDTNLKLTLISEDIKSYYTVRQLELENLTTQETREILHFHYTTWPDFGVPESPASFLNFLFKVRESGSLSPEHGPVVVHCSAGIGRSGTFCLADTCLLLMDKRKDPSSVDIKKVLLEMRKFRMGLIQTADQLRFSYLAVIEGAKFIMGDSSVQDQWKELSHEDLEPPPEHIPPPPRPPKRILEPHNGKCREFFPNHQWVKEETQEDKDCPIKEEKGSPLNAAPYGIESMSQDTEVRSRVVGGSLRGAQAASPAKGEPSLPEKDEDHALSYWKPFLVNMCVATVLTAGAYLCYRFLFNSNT
Kind of assay: Inhibition of human recombinant PTP1B expressed in Escherichia coli TB1 assessed as residual activity at 40 uM. An outline of the steps: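 Single-point screen at 37 °C, pH 7.0: compound at 40 µM final (from 20 mM DMSO solution) in buffer with 2 mM pNPP. Reaction started with 0.16 µg human recombinant PTP-1B in 1 ml. p-Nitrophenol read at 400 nm. Residual activity given as % of DMSO control; quadruplicate.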

Assay [2] addresses T1, Tyrosine-protein phosphatase non-receptor type 1 (Homo sapiens). The assay is described as follows: Reversible inhibition of human recombinant PTP1B expressed in Escherichia coli TB1 assessed as complete recovery of residual enzyme activity at 37 deg C at 100 uM after 1 hr.
Assay [3] shares this target. The assay is described as follows: Inhibition of human recombinant PTP1B expressed in Escherichia coli TB1-catalyzed hydrolysis of p-nitrophenyl phosphate assessed as decrease in hydrolysis rate using 25 mM pNPP as substrate. An outline of the steps: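 Rates at 37 °C, pH 7.0, with 25 mM pNPP (12.5-fold Km), with inhibitor at 2.5, 5.0, 10, 25, 50, 100 and 200 µM. Residual activity measured to test for partial inhibition; quadruplicate.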

In assay [4] the target is T2, Tyrosine-protein phosphatase non-receptor type 1 (Homo sapiens, UniProt P18031).
T2 sequence (P18031 whole entry): T1 sequence (whole entry)
The assay is described as follows: Inhibition of human recombinant PTP1B expressed in Escherichia coli TB1 by double reciprocal plot analysis. The procedure, abridged:
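Initial hydrolysis rates at 37 °C, pH 7.0, across pNPP 0.5–40 mM, with several inhibitor concentrations (e.g. 0, 5, 10, 20, 30 µM). Data analysed as Lineweaver–Burk (1/v vs 1/[S]) plots to assign inhibition type; quadruplicate.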

The target of assay [5] is T1, Tyrosine-protein phosphatase non-receptor type 1 (Homo sapiens). Kind of assay: Inhibition of human recombinant PTP1B expressed in Escherichia coli TB1-catalyzed hydrolysis of p-nitrophenyl phosphate assessed as decrease in hydrolysis rate by slow binding assay. An outline of the steps:
(§1)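 Time-course of pNPP hydrolysis by recombinant PTP-1B at several inhibitor concentrations, with p-nitrophenol release followed continuously at 400 nm. Initial rates and curve linearity examined, either without enzyme–inhibitor preincubation or after 30 min preincubation.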

The target is the same in assay [6]. Kind of assay: Inhibition of human recombinant PTP1B expressed in Escherichia coli TB1-catalyzed hydrolysis of p-nitrophenyl phosphate assessed as decrease in hydrolysis rate preincubated for 30 mins by slow binding assay. The procedure, abridged: as §1
Assay [7] shares this target. Kind of assay: Reversible inhibition of human recombinant PTP1B expressed in Escherichia coli TB1 assessed as complete recovery of residual enzyme activity at 4 deg C at 100 uM after 1 hr.
The target in assay [8] is T2, Tyrosine-protein phosphatase non-receptor type 1. The assay is described as follows: Inhibition of human recombinant PTP1B expressed in Escherichia coli TB1 assessed as residual activity. The procedure, abridged: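 Tagged human PTP-1B produced in E. coli TB1 from pGEX-2T, affinity-purified, thrombin-cleaved, gel-filtered. Run at 37 °C, pH 7.0, in 0.075 M β,β-dimethylglutarate with 1 mM EDTA and 1 mM DTT, substrate 2 mM pNPP (Km). IC50 used varying inhibitor, 10 nM enzyme, KOH stop, p-nitrophenol at 400 nm. Fit of vi/vo versus concentration; quadruplicate.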

The next assay concerns Rattus norvegicus. The assay is described as follows: Antihyperglycemic activity against STZ-nicotinamide-induced diabetes in overnight fasted Wistar rat assessed as decrease in glycemia at 100 mg/kg, administered intragastrically after 5 to 7 hrs by glucose oxidase method. It counts as functional. An outline of the steps: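 Male Wistar rats (200–250 g) made diabetic by i.p. nicotinamide 110 mg/kg (saline), then 15 min later i.p. streptozotocin 65 mg/kg (citrate pH 4.5), after overnight fast; hyperglycemia confirmed at 72 h. Test compounds 100 mg/kg or glibenclamide 5 mg/kg given orally as 1% Tween 80 suspension, n = 5. Caudal vein glucose (glucose oxidase glucometer) at 0, 1, 3, 5, 7 h; % variation versus 0 h.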

pIC50, pKi: −log10 of the molar value. The source made the active and inactive calls. The calls are words filed in the database; no cut-off is given here.

For `CC(=O)Nc1ccc(S(=O)(=O)Nc2nc3ccc([N+](=O)[O-])cc3s2)cc1`, the outcome in [1] was inactive.

Turning to `CCOc1ccc2nc(NS(=O)(=O)c3ccc([N+](=O)[O-])cc3)sc2c1`, the result in assay [1], in assay [2], in [3], in assay [5], in [6] and in [7] was Active. Also, the pKi (usually the Ki on a negative log10 scale, so that one unit is a factor of ten) in assay [4] was 4.69. Moreover, the pIC50 – broadly, the IC50 on a negative log10 scale, so that one unit is a factor of ten – in assay [8] is 4.39.

For `COc1ccc(Cl)cc1C(=O)NCCc1ccc(S(=O)(=O)NC(=O)NC2CCCCC2)cc1`, the result in the assay with Rattus norvegicus was Active.

For the compound `Cc1ccc2nc(NS(=O)(=O)c3ccc([N+](=O)[O-])cc3)sc2c1`, the result in assay [1], in [2], in [3], in assay [5], in assay [6] and in assay [7] was Active. In the assay on Rattus norvegicus (route intragastric), the Activity is listed as 27%. Moreover, the pKi in assay [4] is 5.15. Also, the pIC50 in [8] is 4.71.

Turning to `CCOc1ccc2nc(NS(=O)(=O)c3ccc(Cl)cc3)sc2c1`, the outcome in assay [1] was inactive.

`COc1ccc2nc(NS(=O)(=O)c3ccc([N+](=O)[O-])cc3)sc2c1`: the outcome in assay [1] was inactive.

Consider `O=[N+]([O-])c1ccc(S(=O)(=O)Nc2nc3ccc(Cl)cc3s2)cc1`, for which the result in [1] was inactive.

The record behind these values is ChEMBL document CHEMBL1138628, “Synthesis, in vitro and computational studies of protein tyrosine phosphatase 1B inhibition of a small library of 2-arylsulfonylaminobenzothiazoles with antihyperglycemic activity” (Bioorg Med Chem, 2009).
